# Screening results as filed in PubChem BioAssay.
# An excerpt weighted towards active compounds, which were near 3.1% of everything screened.
# KCNQ1 block: blocks the human KCNQ1 potassium channel; P51787; CHO-K1 KCNQ1, FluxOR thallium flux fluorescence; hits give high values; B-score at 10 µM; 1.3% of 310,000 active;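 active means compounds whose thallium flux B-score, printed positive for inhibition, exceeds three library SD while starting fluorescence stays within three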;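 further: channel opened by potassium depolarization with thallium stimulus after 20 min compound exposure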
# KCNK3 block: human KCNK3 channel inhibition, primary screen; CHO-KCNK3 thallium flux, FluxOR fluorescence; hits give low values; O14649; AID 602410; B-score at 10 µM; 0.84% of 340,000 active;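 active means B-score under library mean minus 4 SD, starting fluorescence ratio at most library mean plus 5 SD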;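 further: more negative B-score means stronger inhibition of thallium flux through KCNK3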
# hERG rescue: compounds protecting human hERG from proarrhythmic drug block | 0.51% of 310,000 active | CHO-hERG, FluxOR thallium flux, dofetilide IC70 present | activation (rescue from dofetilide block), less the hit threshold, % at 10 µM | Q12809;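 active means activation above the mean of controls blocked by dofetilide plus 5 SD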;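 further: thallium influx through hERG after potassium depolarization seen as dye fluorescence rise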
# KCNK9 inh: blocks the human KCNK9 two-pore domain potassium channel | Q9NPC2 | HEK293 KCNK9, FluxOR thallium flux fluorescence; hits give low values | B-score at 10 µM | 1.2% of 310,000 active | AID 488922;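 active means ratio B-score over 3 SD below the library mean, with starting fluorescence within 5 SD of its mean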;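 further: negative B-score means less thallium flux so channel inhibition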
# KCNQ1 act: potentiates or activates the human KCNQ1 potassium channel | CHO-K1 KCNQ1, thallium flux FluxOR fluorescence; hits give high values | B-score at 10 µM | 0.35% of 310,000 active | AID 2648;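 active means fluorescence ratio B-score, a plate-corrected score, at least three library SD, with initial intensity B-score within 5 SD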
#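 Material: CHO-K1 cells stably expressing KCNQ1. Medium: assay buffer for compound exposure, DMSO matched across wells. Reagent: K+/Tl+ depolarizing stimulus. Compound dosing: single-concentration screen. Times: 37 °C overnight plating, 90-min dark dye load, 20-min compound pretreatment. Technique: FluxOR Tl+ flux fluorescence.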
# KCNK9 block conf: human KCNK9 inhibitor confirmation. shares compounds with KCNK9 inh. HEK293 KCNK9 cells, FluxOR thallium flux fluorescence. 43% of 4,900 active. inhibition, % at 10 µM;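 active means thallium signal inhibited by more than 5 SD of the compound-free buffer control wells, on both duplicate plates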
# Kir21 sel: tests whether KCNK9 modulators also affect mouse Kir2.1; Kir2.1 cells, FluxOR thallium flux fluorescence; inhibition, % at 10 µM; 4% of 4,900 active; shares compounds with KCNK9 inh;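 active means thallium signal drop more than 5 SD beyond the mean of the no-compound control wells, seen in both duplicate plates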;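 further: signal is fluorescence rise after thallium addition divided by baseline fluorescence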
# KCNK9 uninduced: second counter-screen for KCNK9 modulators: effect in non-induced cells; shares compounds with KCNK9 inh; non-induced KCNK9-HEK293, FluxOR thallium flux; inhibition, % at 10 µM; 40% of 4,900 active;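 active means thallium signal drop beyond 5 SD of the untreated control mean, on both duplicate plates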
# KCNK3 confirm: human KCNK3 channel inhibition, confirmation assay; 99% of 2,400 active; ratio percent of control, % at 10 µM; CHO-KCNK3 thallium flux, FluxOR fluorescence; 0% buffer, 100% carvedilol maximal block; shares compounds with KCNK3 block; AID 651638;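 active means ratio percent of control, averaged over triplicates, above buffer control mean plus 5 SD, cut at about 64% in these data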;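 further: ratio is the fluorescence rise from min to max over baseline after thallium stimulus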
# KCNK3 noninduced: activity in cells without induced KCNK3 expression; shares compounds with KCNK3 block; non-induced KCNK3 parental cells, FluxOR thallium flux; hits give low values; thallium flux ratio (lower = more inhibition) at 10 µM; 40% of 2,400 active;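 active means thallium flux ratio, averaged over three wells, more than 5 SD below the buffer control mean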;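 further: host cells are CHO cells without KCNK3 induction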
# Numbers stand for hits; – = inactive; · = no result given.
SMILES,KCNQ1 block,KCNK3 block,hERG rescue,KCNK9 inh,KCNQ1 act,KCNK9 block conf,Kir21 sel,KCNK9 uninduced,KCNK3 confirm,KCNK3 noninduced
Cc1ccc(C(=O)N2CCCC(C(=O)c3ccc(Cl)cc3C)C2)cn1 (stereo unspecified),–,–,–,–,–,·,·,·,·,·
COc1ccc(C(=O)O)cc1S(=O)(=O)NCc1ccncc1,·,–,·,·,·,·,·,·,·,·
CCNC(=O)CNC(=O)c1nn(Cc2ccccc2)c(=O)c2ccccc12,–,-13,–,-10,–,60%,–,24%,102,–
COc1ccc(-c2c[n+]3c(n2-c2ccccc2)CCCCC3)cc1,–,–,–,–,–,·,·,·,·,·
COc1ccc2c(c1)CCc1cn3nc(C)cc3nc1-2,–,–,–,–,–,–,–,–,·,·
CCOC(=O)c1ccc(Oc2nc(SC)nc(N(C)C)n2)cc1,–,-9.8,–,-8.8,–,48%,–,42%,103,–
C/C(=N\NC(=S)NCCc1ccccc1)c1ccc(Cl)cc1,–,–,–,–,–,–,–,–,·,·
CCOc1ccccc1NC(=O)c1cccc2c1C(=O)N(C1CCCCC1)C2,–,-11,–,-9.1,–,38%,–,33%,100,–
Cc1ccc(C(c2ccc(C)o2)c2cccc([N+](=O)[O-])c2O)o1,–,-9.79,–,-11,–,26.0%,–,–,113.7,0.146
O=C(N/N=C/C(Br)=C/c1ccccc1)c1ccccc1F,–,-9.4,–,-9.2,–,28%,–,–,98,–
O=C(CC(c1ccc(F)cc1)c1ccco1)Nc1nccs1 (stereo unspecified),–,-11,–,-8.1,–,32%,–,34%,110,0.16
N/C(Cc1ccc([N+](=O)[O-])cc1)=N\OC(=O)C(c1ccccc1)c1ccccc1,–,-9.6,–,-10,–,34%,–,40%,126,–
Cc1ccc2nc3sc(C(=O)N4CCCc5ccccc54)c(N)c3cc2c1,–,-9.1,–,-11,–,53%,–,52%,135,0.083
COc1ccc(COc2ccc3ccc(=O)oc3c2)cc1,–,-10.2,–,-11.8,–,46.5%,–,31.5%,115.3,–
COC(=O)COc1ccc(/C=N/NC(=O)CN(c2ccccc2OC)S(=O)(=O)c2ccccc2)cc1,–,-16.3,–,-13.5,–,–,–,–,116.3,0.139
O=C(Nc1ccccc1)c1cc([N+](=O)[O-])ccc1Cl,–,–,–,–,–,·,·,·,·,·
Cc1ccc(S(=O)(=O)n2nc(OC(=O)c3ccccc3C)cc2N)cc1,–,-15,–,-18,–,70%,–,74%,117,–
CC1=NN(C(=O)COc2cc(C)ccc2C(C)C)C(O)(c2ccccc2)C1 (stereo unspecified),–,-9.8,–,-15,–,58%,–,38%,120,0.16
CC(C)=CCC/C(C)=C/COc1ccc2ccc(=O)oc2c1,–,-9.2,–,-19.3,–,68.5%,–,46.5%,93.0,–
COC(=O)c1cc(C)sc1NC(=S)N1CCN(CCc2ccccc2)CC1,–,-10,–,–,–,–,–,–,104,–
CN(CCCCCCCCCCN(C)C(=O)Oc1cccc([N+](C)(C)C)c1)C(=O)Oc1cccc([N+](C)(C)C)c1,·,–,·,·,·,·,·,·,·,·
O=C(NCC(=O)N(Cc1ccccc1)C(C(=O)NC1CCCCC1)c1ccco1)c1ccco1 (stereo unspecified),–,–,–,–,–,·,·,·,·,·
Cc1nc(NCCc2ccccc2)c2oc3ccccc3c2n1,–,-10.4,–,-12.7,–,55.5%,–,–,131.0,0.122
COc1ccc(-c2cc(C(F)(F)F)nc(S(=O)(=O)CCCC(=O)Nc3cccnc3Cl)n2)cc1OC,·,–,·,·,·,·,·,·,·,·
COCCn1c(=NC(=O)CSC(C)=O)sc2cc(OC)ccc21,–,-8.95,–,-15.5,–,60.0%,–,25.5%,92.7,–
SMILES,KCNQ1 block,KCNK3 block,hERG rescue,KCNK9 inh,KCNQ1 act,KCNK9 block conf,Kir21 sel,KCNK9 uninduced,KCNK3 confirm,KCNK3 noninduced
CCOc1ccccc1C1N=C(c2ccc(OC)cc2)CC(c2ccccc2O)N1 (stereo unspecified),–,–,–,–,–,–,–,–,·,·
CCCCCOc1ccc(Br)cc1/C(C)=N/NC1=NCCN1,–,-11,–,-11,–,41%,66%,–,105,0.13
COc1ccc(-c2nc(CS(=O)(=O)CC(=O)NCCCN3CCN(C)CC3)c(C)o2)cc1,–,–,–,–,–,·,·,·,·,·
Cc1cccc(C(=O)NC(=S)NC(C)c2ccccc2)c1 (stereo unspecified),–,–,–,–,–,–,–,–,·,·
CCCCOc1ccc2c(C)cc(=O)oc2c1OCCCC,7,-9.4,–,-25.2,–,76.0%,–,36.5%,118.7,0.135
NC(=O)NC(CC(=O)NNC(=O)c1cccs1)c1ccc(Cl)cc1 (stereo unspecified),·,–,·,·,·,·,·,·,·,·
CCN(Cc1ccccc1)C(c1cccc(C#N)c1)c1nnnn1C(C)(C)C (stereo unspecified),–,-9.25,–,-14.1,–,64.5%,–,43.0%,101.7,–
Cc1cccc(C)c1OCc1cc(C(=O)NCc2cn(C)nc2C)no1,–,–,–,–,–,·,·,·,·,·
COc1ccc(/C=N/NC(=O)c2cccc(NC(=O)c3ccccc3Cl)c2)cc1,–,–,–,–,–,·,·,·,·,·
O=C(CN1CCc2ccccc21)NCc1ccccc1Cl,–,–,–,–,–,–,–,–,·,·
O=C(Nc1cccc(Br)c1)c1ccc2c(c1)SC1=NS(=O)(=O)CCN12,·,–,·,·,·,·,·,·,·,·
CC(C)NC(=O)c1ccc(CSCc2ccccc2Cl)o1,–,–,–,–,–,·,·,·,·,·
Cc1cc(C)nc(NC(=NCCc2c[nH]c3ccccc23)NC(=O)c2ccco2)n1,–,-9,–,-15,–,30%,–,–,135,0.15
CCc1cc2c(CN(C)Cc3ccccc3F)cc(=O)oc2cc1O,–,-14.7,–,-8.47,–,41.5%,–,–,113.7,0.159
Cn1c(=O)c2c(nc(OC3CCCCCC3)n2C)n(C)c1=O,·,–,·,·,·,·,·,·,·,·
